Laboratory results taken from PubChem BioAssay AID488937 (Broad Institute, 2010).
Inconclusive results are not listed. Active and inactive are the calls of the source.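 How the source made its calls: active means compounds whose fitted half-maximal growth inhibition dose is no more than ten times the top tested dose; inconclusive means flat curve inhibiting 30 to 70%, or poor curve fit; inactive means flat within 30%, weaker potency, or rising signal.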

Test: Candida albicans growth inhibition, agent alone, dose response, counter-screen for reversing antifungal drug resistance, CaCi-2 strain, dry powder, set 3 (AID 488937)
Conditions: C. albicans CaCi-2 growth, Alamar Blue fluorescence, 48 h; series mostly up to 26 µM
Summary of the method: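 assay system = Candida albicans strain CaCi-2 yeast, fluconazole absent | buffer or medium = RPMI medium without fluconazole | times = 48 h growth at 37 °C, dye 2 h | detection = Alamar Blue fluorescence in RFU[…]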

**Q.** With `O=C(c1ccc(Cl)cc1)N1CCN(c2nccs2)CC1` as the compound, how does the outcome read?
**A.** inactive

**Q.** For `O=C(c1ccc(Cl)cc1)N1CCN(c2cccc(C(F)(F)F)n2)CC1`, which outcome is on record?
**A.** inactive

**Q.** With `CC(C)C(=O)N1CCN(c2ccccn2)CC1` as the compound, how does the outcome read?
**A.** inactive

**Q.** With `Cc1cccc(N2CCN(C(=O)c3ccc(Cl)cc3)CC2)n1` as the compound, how does the outcome read?
**A.** inactive

**Q.** For `O=C(c1ccc(Cl)cc1)N1CCN(c2nc3ccccc3o2)CC1`, which outcome is on record?
**A.** inactive

**Q.** Which outcome does the source give for `Cc1ccc(C(=O)N2CCN(c3ccccn3)CC2)cc1` here?
**A.** inactive

**Q.** For `Cc1ccc(N2CCN(C(=O)c3ccc(Cl)cc3)CC2)nc1`, which outcome is on record?
**A.** inactive

**Q.** For `COCCC(=O)N1CCN(c2ccccn2)CC1`, which outcome is on record?
**A.** inactive

**Q.** With `CCCCC(=O)N1CCN(c2ccccn2)CC1` as the compound, how does the outcome read?
**A.** inactive

**Q.** For `O=C(c1ccc(Cl)cc1)N1CCN(c2ccc(C(F)(F)F)cn2)CC1`, which outcome is on record?
**A.** inactive

**Q.** For `Cc1ccnc(N2CCN(C(=O)c3ccc(Cl)cc3)CC2)c1`, which outcome is on record?
**A.** inactive

**Q.** Which outcome does the source give for `O=C(c1ccc(F)cc1)N1CCN(c2ccccn2)CC1` here?
**A.** inactive

**Q.** With `COc1cccnc1N1CCN(C(=O)c2ccc(Cl)cc2)CC1` as the compound, how does the outcome read?
**A.** inactive

**Q.** For `O=C(c1ccccc1Cl)N1CCN(c2ccccn2)CC1`, which outcome is on record?
**A.** inactive

**Q.** With `O=C(c1ccc(Cl)cc1)N1CCN(c2cnccn2)CC1` as the compound, how does the outcome read?
**A.** inactive

**Q.** For `N#Cc1cccnc1N1CCN(C(=O)c2ccc(Cl)cc2)CC1`, which outcome is on record?
**A.** inactive

**Q.** With `N#Cc1ccc(C(=O)N2CCN(c3ccccn3)CC2)cc1` as the compound, how does the outcome read?
**A.** inactive

**Q.** Which outcome does the source give for `O=C(c1ccccc1)N1CCN(c2ccccn2)CC1` here?
**A.** inactive

**Q.** With `Cn1ccnc1N1CCN(C(=O)c2ccc(Cl)cc2)CC1` as the compound, how does the outcome read?
**A.** inactive

**Q.** For `Cc1ccc(N2CCN(C(=O)c3ccc(Cl)cc3)CC2)nn1`, which outcome is on record?
**A.** inactive

**Q.** Which outcome does the source give for `O=C(c1ccc(Cl)cc1)N1CCN(c2nc3ccccc3s2)CC1` here?
**A.** inactive

**Q.** For `O=C(c1ccc(Cl)cc1)N1CCN(c2ncccn2)CC1`, which outcome is on record?
**A.** inactive

**Q.** For `COc1ccc(C(=O)N2CCN(c3ccccn3)CC2)cc1`, which outcome is on record?
**A.** inactive
